Activity calls are given as the source filed them. The rule behind the calls is not given here.
How the values were obtained:
[1] = target: RAC-alpha serine/threonine-protein kinase (Homo sapiens) (UniProt P31749); experiment: Inhibition of AKT phosphorylation in human A549 at 5 uM after 24 hrs by Western blot analysis; assay type: functional
Method in brief: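 A549 cells treated 24 h with 5 μM compound, with DMSO controls. Lysed in Tris pH 7.4/NaCl/EDTA/EGTA/1% Triton X-100 buffer containing NaF, Na3VO4 and protease inhibitors, 10 min at 4°C, then cleared at 14,000 xg. 10 μg protein by BCA run on SDS-PAGE and blotted to PVDF. Probed with anti-pAKT and compared with pan-AKT.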

A549 [2] = experiment: Induction of autophagy in human A549 cells assessed as increase in LC3II after 3 hrs relative to control; assay type: functional, cell-based
Method in brief: (§1)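 A549 cells given 5 μM compound, with DMSO-treated controls, and harvested at times from 0 to 24 h. Lysis buffer: 20 mM Tris pH 7.4, 150 mM NaCl, 1 mM EDTA/EGTA, 1% Triton X-100, NaF, Na3VO4 and protease inhibitors, 10 min at 4°C. 10 μg protein run on SDS-PAGE and immunoblotted for LC3B, with actin as loading reference.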

NCI-H522 = experiment: Cytotoxicity against human NCI-H522 by SRB assay; assay type: functional, cell-based
Method in brief: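 SRB cytotoxicity assay after 24 h drug exposure. Cells grown in DMEM with 10% FBS and penicillin/streptomycin at 37 °C under 5% CO2. Compounds taken from 10 mM DMSO stocks and diluted in medium over 0.1–50 μM, final DMSO 0.2%, with DMSO-only controls. IC50 obtained by non-linear regression of dose-response curves.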

[3] = Cytotoxicity against human H441 by SRB assay; assay type: functional; settings: NCI-H441
NCI-H2126 = experiment: Cytotoxicity against human NCI-H2126 by SRB assay; assay type: functional, cell-based
NCI-H23 = experiment: Cytotoxicity against human NCI-H23 by SRB assay; assay type: functional, cell-based
NCI-H460 = experiment: Cytotoxicity against human NCI-H460 by SRB assay; assay type: functional, cell-based
A549 [4] = experiment: Cytotoxicity against human A549 cells by SRB assay; assay type: functional, cell-based
A549 [5] = experiment: Induction of autophagy in human A549 cells assessed as increase in LC3II after 24 hrs relative to control; assay type: functional, cell-based; method in brief: as §1
NCI-H1299 = experiment: Cytotoxicity against human NCI-H1299 by SRB assay; assay type: functional, cell-based
NCI-H226 = experiment: Cytotoxicity against human NCI-H226 by SRB assay; assay type: functional, cell-based
Homo sapiens = species: Homo sapiens; settings: at 5 µM

RAC-alpha serine/threonine-protein kinase (Homo sapiens), sequence (P31749 whole entry): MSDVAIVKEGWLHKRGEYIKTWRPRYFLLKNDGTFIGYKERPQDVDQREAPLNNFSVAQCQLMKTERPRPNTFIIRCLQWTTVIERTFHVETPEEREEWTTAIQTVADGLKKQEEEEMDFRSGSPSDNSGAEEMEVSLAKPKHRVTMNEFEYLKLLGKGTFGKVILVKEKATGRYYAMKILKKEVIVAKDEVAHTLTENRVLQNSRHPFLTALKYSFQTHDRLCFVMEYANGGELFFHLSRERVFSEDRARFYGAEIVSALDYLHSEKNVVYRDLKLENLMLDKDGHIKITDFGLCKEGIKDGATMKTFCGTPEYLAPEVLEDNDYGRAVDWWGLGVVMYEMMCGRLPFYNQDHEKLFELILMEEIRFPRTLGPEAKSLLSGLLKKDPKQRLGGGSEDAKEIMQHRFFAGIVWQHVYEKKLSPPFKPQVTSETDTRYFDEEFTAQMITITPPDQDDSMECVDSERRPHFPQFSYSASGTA

| Structure (SMILES) | inhibition [1] | Activity (A549 [2]) | IC50 (NCI-H522) [nM] | IC50 [3] [nM] | IC50 (NCI-H2126) [nM] | IC50 (NCI-H23) [nM] | IC50 (NCI-H460) [nM] | IC50 (A549 [4]) [nM] | Activity (A549 [5]) | IC50 (NCI-H1299) [nM] | IC50 (NCI-H226) [nM] | inhibition (Homo sapiens) |
| --- | --- | --- | --- | --- | --- | --- | --- | --- | --- | --- | --- | --- |
| O=C(CCCCCCC(=O)Nc1ccccc1)NO [VORINOSTAT] | inactive | inactive | 832 |  |  |  |  |  |  |  |  |  |
| O=C(CCCCC[Se][Se]CCCCCC(=O)Nc1ccccc1)Nc1ccccc1 | Active | Active | 188 | 92 | 1090 | 279 | 2130 | 370 | Active | 438 | 1730 | Active |
| N#C[Se]CCCCCC(=O)Nc1ccccc1 | Active | Active | 779 | 449 | 928 | 271 | 1460 | 653 | Active | 923 | 1050 | Active |

— ChEMBL document CHEMBL1268848, “Selenium-containing analogs of SAHA induce cytotoxicity in lung cancer cells” (Bioorg Med Chem Lett, 2010)
